Measured values: ChEMBL document CHEMBL3046000, “Design and synthesis of 1-(benzothiazol-5-yl)-1H-1,2,4-triazol-5-ones as protoporphyrinogen oxidase inhibitors” (Bioorg Med Chem, 2013)
pKi: −log10 of the molar value.

Assays:
[1] = Phytotoxicity against 4-leaf stage Triticum aestivum (wheat) plants assessed as plant growth inhibition at 150 g ai/ha applied through spraying measured 30 days after compound treatment under greenhouse conditions; assay type: organism-based; details: in vivo, read-out: GI
[2] = Phytotoxicity against four-leaf stage Brassica napus (oilseed rape) plants assessed as plant growth inhibition at 150 g ai/ha applied through spraying measured 30 days after compound treatment under greenhouse conditions; assay type: organism-based; details: in vivo, read-out: GI
[3] = Phytotoxicity against four-leaf stage Zea mays cv. Anjou (maize) plants assessed as plant growth inhibition at 150 g ai/ha applied through spraying measured 30 days after compound treatment under greenhouse conditions; assay type: organism-based; details: in vivo, read-out: GI
[4] = Phytotoxicity against four-leaf stage Gossypium hirsutum (cotton) plants assessed as plant growth inhibition at 150 g ai/ha applied through spraying measured 30 days after compound treatment under greenhouse conditions; assay type: organism-based; details: in vivo, read-out: GI
[5] = Phytotoxicity against 4-leaf stage Glycine max (soybean) plants assessed as plant growth inhibition at 150 g ai/ha applied through spraying measured 30 days after compound treatment under greenhouse conditions; assay type: organism-based; details: in vivo, read-out: GI
[6] = Phytotoxicity against four-leaf stage Oryza sativa (rice) plants assessed as plant growth inhibition at 150 g ai/ha applied through spraying measured 30 days after compound treatment under greenhouse conditions; assay type: organism-based; details: in vivo, read-out: GI
[7] = Phytotoxicity against 4-leaf stage Glycine max (soybean) plants assessed as plant growth inhibition at 75 g ai/ha applied through spraying measured 30 days after compound treatment under greenhouse conditions; assay type: organism-based; details: in vivo, read-out: GI
[8] = test system: Chenopodium album; assay: Post-emergence herbicidal activity against Chenopodium album seedlings assessed as plant growth inhibition at 75 g ai/ha measured 15 days after compound treatment under greenhouse conditions; assay type: functional; details: 360 h, read-out: GI
[9] = test system: Chenopodium album; assay: Post-emergence herbicidal activity against Chenopodium album seedlings assessed as plant growth inhibition at 37.5 g ai/ha measured 15 days after compound treatment under greenhouse conditions; assay type: functional; details: 360 h, read-out: GI
[10] = test system: Capsella bursa-pastoris; assay: Post-emergence herbicidal activity against Capsella bursa-pastoris assessed as plant growth inhibition at 75 g ai/ha; assay type: functional; details: read-out: GI
How it was run: (§1)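 Compounds formulated as 100 g/L emulsifiable concentrates in DMF with Tween-80 as emulsifier, then diluted with water. Sprayed post-emergence onto pot-grown plants in a greenhouse, with broadleaf weeds at the 2-leaf stage and grasses at the 1-leaf stage. Clay soil with 1.6% organic matter and CEC 12.1 […]; relative humidity about 50%. Rate (g ai/ha) = active ingredient ÷ pot surface area. Untreated and DMF + Tween-80 solvent controls.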

[11] = test system: Symphyotrichum subulatum; assay: Post-emergence herbicidal activity against Symphyotrichum subulatum assessed as plant growth inhibition at 75 g ai/ha; assay type: functional; details: read-out: GI; how it was run: as §1
[12] = test system: Boehmeria nivea; assay: Post-emergence herbicidal activity against Boehmeria nivea assessed as plant growth inhibition at 75 g ai/ha; assay type: functional; details: read-out: GI; how it was run: as §1
[13] = test system: Amaranthus spinosus; assay: Post-emergence herbicidal activity against Amaranthus spinosus assessed as plant growth inhibition at 75 g ai/ha; assay type: functional; details: read-out: GI; how it was run: as §1
[14] = test system: Eleusine indica; assay: Post-emergence herbicidal activity against Eleusine indica assessed as plant growth inhibition at 75 g ai/ha; assay type: functional; details: read-out: GI; how it was run: as §1
[15] = test system: Cerastium arvense; assay: Post-emergence herbicidal activity against Cerastium arvense assessed as plant growth inhibition at 75 g ai/ha; assay type: functional; details: read-out: GI; how it was run: as §1
[16] = test system: Veronica polita; assay: Post-emergence herbicidal activity against Veronica polita assessed as plant growth inhibition at 75 g ai/ha; assay type: functional; details: read-out: GI; how it was run: as §1
[17] = test system: Senna tora; assay: Post-emergence herbicidal activity against Senna tora assessed as plant growth inhibition at 75 g ai/ha; assay type: functional; details: read-out: GI; how it was run: as §1
[18] = test system: Alkekengi officinarum; assay: Post-emergence herbicidal activity against Physalis alkekengi assessed as plant growth inhibition at 75 g ai/ha; assay type: functional; details: read-out: GI; how it was run: as §1
[19] = test system: Phytolacca acinosa; assay: Post-emergence herbicidal activity against Raddix phytolaccae assessed as plant growth inhibition at 75 g ai/ha; assay type: functional; details: read-out: GI; how it was run: as §1
[20] = test system: Ammannia baccifera; assay: Post-emergence herbicidal activity against Ammannia baccifera assessed as plant growth inhibition at 75 g ai/ha; assay type: functional; details: read-out: GI; how it was run: as §1
[21] = test system: Ludwigia prostrata; assay: Post-emergence herbicidal activity against Ludwigia prostrata assessed as plant growth inhibition at 75 g ai/ha; assay type: functional; details: read-out: GI; how it was run: as §1
[22] = test system: Commelina communis; assay: Post-emergence herbicidal activity against Commelina communis (Asiatic dayflower) assessed as plant growth inhibition at 75 g ai/ha; assay type: functional; details: read-out: GI; how it was run: as §1
[23] = test system: Myosoton aquaticum; assay: Post-emergence herbicidal activity against Myosoton aquaticum assessed as plant growth inhibition at 75 g ai/ha; assay type: functional; details: read-out: GI; how it was run: as §1
[24] = test system: Sonchus asper; assay: Post-emergence herbicidal activity against Sonchus asper assessed as plant growth inhibition at 75 g ai/ha; assay type: functional; details: read-out: GI; how it was run: as §1
[25] = test system: Polygonum humifusum; assay: Post-emergence herbicidal activity against Polygonum humifusum assessed as plant growth inhibition at 75 g ai/ha; assay type: functional; details: read-out: GI; how it was run: as §1
[26] = test system: Solanum nigrum; assay: Post-emergence herbicidal activity against Solanum nigrum (black nightshade) assessed as plant growth inhibition at 75 g ai/ha; assay type: functional; details: read-out: GI; how it was run: as §1
[27] = test system: Chenopodium album; assay: Post-emergence herbicidal activity against Chenopodium album seedlings assessed as plant growth inhibition at 150 g ai/ha measured 15 days after compound treatment under greenhouse conditions; assay type: functional; details: 360 h, read-out: GI
[28] = test system: Amaranthus retroflexus; assay: Post emergence herbicidal activity against Amaranthus retroflexus seedlings assessed as plant growth inhibition at 75 g ai/ha measured 15 days after compound treatment under greenhouse conditions; assay type: functional; details: 360 h, read-out: GI
[29] = test system: Amaranthus retroflexus; assay: Post emergence herbicidal activity against Amaranthus retroflexus seedlings assessed as plant growth inhibition at 37.5 g ai/ha measured 15 days after compound treatment under greenhouse conditions; assay type: functional; details: 360 h, read-out: GI
[30] = test system: Amaranthus retroflexus; assay: Post emergence herbicidal activity against Amaranthus retroflexus seedlings assessed as plant growth inhibition at 150 g ai/ha measured 15 days after compound treatment under greenhouse conditions; assay type: functional; details: 360 h, read-out: GI
[31] = test system: Brassica juncea; assay: Post-emergence herbicidal activity against Brassica juncea seedlings assessed as plant growth inhibition at 75 g ai/ha measured 15 days after compound treatment under greenhouse conditions; assay type: functional; details: 360 h, read-out: GI
[32] = test system: Brassica juncea; assay: Post-emergence herbicidal activity against Brassica juncea seedlings assessed as plant growth inhibition at 37.5 g ai/ha measured 15 days after compound treatment under greenhouse conditions; assay type: functional; details: 360 h, read-out: GI
[33] = test system: Brassica juncea; assay: Post-emergence herbicidal activity against Brassica juncea seedlings assessed as plant growth inhibition at 150 g ai/ha measured 15 days after compound treatment under greenhouse conditions; assay type: functional; details: 360 h, read-out: GI
[34] = test system: Setaria faberi; assay: Post-emergence herbicidal activity against Setaria faberi (Giant Foxtail) seedlings assessed as plant growth inhibition at 75 g ai/ha measured 15 days after compound treatment under greenhouse conditions; assay type: functional; details: 360 h, read-out: GI
[35] = test system: Setaria faberi; assay: Post-emergence herbicidal activity against Setaria faberi (Giant Foxtail) seedlings assessed as plant growth inhibition at 37.5 g ai/ha measured 15 days after compound treatment under greenhouse conditions; assay type: functional; details: 360 h, read-out: GI
[36] = test system: Setaria faberi; assay: Post-emergence herbicidal activity against Setaria faberi (Giant Foxtail) seedlings assessed as plant growth inhibition at 150 g ai/ha measured 15 days after compound treatment under greenhouse conditions; assay type: functional; details: 360 h, read-out: GI
[37] = test system: Digitaria sanguinalis; assay: Post-emergence herbicidal activity against Digitaria sanguinalis (hairy crabgrass) seedlings assessed as plant growth inhibition at 75 g ai/ha measured 15 days after compound treatment under greenhouse conditions; assay type: functional; details: 360 h, read-out: GI
[38] = test system: Digitaria sanguinalis; assay: Post-emergence herbicidal activity against Digitaria sanguinalis (hairy crabgrass) seedlings assessed as plant growth inhibition at 37.5 g ai/ha measured 15 days after compound treatment under greenhouse conditions; assay type: functional; details: 360 h, read-out: GI
[39] = test system: Digitaria sanguinalis; assay: Post-emergence herbicidal activity against Digitaria sanguinalis (hairy crabgrass) seedlings assessed as plant growth inhibition at 150 g ai/ha measured 15 days after compound treatment under greenhouse conditions; assay type: functional; details: 360 h, read-out: GI
[40] = test system: Echinochloa crus-galli; assay: Post emergence herbicidal activity against Echinochloa crus-galli (barnyard grass) seedlings assessed as plant growth inhibition at 75 g ai/ha measured 15 days after compound treatment under greenhouse conditions; assay type: functional; details: 360 h, read-out: GI
[41] = test system: Echinochloa crus-galli; assay: Post emergence herbicidal activity against Echinochloa crus-galli (barnyard grass) seedlings assessed as plant growth inhibition at 37.5 g ai/ha measured 15 days after compound treatment under greenhouse conditions; assay type: functional; details: 360 h, read-out: GI
[42] = test system: Echinochloa crus-galli; assay: Post emergence herbicidal activity against Echinochloa crus-galli (barnyard grass) seedlings assessed as plant growth inhibition at 150 g ai/ha measured 15 days after compound treatment under greenhouse conditions; assay type: functional; details: 360 h, read-out: GI
[43] = target: T1, Protoporphyrinogen oxidase, chloroplastic (Nicotiana tabacum, UniProt O24163); assay: Inhibition of Nicotiana tabacum (tobacco) recombinant PPO assessed as protoporphyrin IX formation at room temperature by fluorimetric assay
T1 sequence (O24163 whole entry): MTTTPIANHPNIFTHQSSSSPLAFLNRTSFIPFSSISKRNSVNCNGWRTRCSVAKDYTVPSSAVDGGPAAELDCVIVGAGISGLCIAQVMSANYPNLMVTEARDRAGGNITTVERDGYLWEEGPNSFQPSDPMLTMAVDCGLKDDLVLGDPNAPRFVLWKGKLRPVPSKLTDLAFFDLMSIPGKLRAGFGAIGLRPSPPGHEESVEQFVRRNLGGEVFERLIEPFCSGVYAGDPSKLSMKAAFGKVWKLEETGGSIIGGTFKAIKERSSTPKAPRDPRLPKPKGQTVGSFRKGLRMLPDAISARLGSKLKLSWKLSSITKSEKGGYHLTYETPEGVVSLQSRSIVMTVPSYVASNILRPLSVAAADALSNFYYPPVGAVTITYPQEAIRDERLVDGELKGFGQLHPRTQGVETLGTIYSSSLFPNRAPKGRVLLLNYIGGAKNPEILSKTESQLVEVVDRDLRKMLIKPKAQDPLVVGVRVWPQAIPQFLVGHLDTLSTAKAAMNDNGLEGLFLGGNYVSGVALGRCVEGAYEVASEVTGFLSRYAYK

Cc1nn(-c2cc(NS(C)(=O)=O)c(Cl)cc2Cl)c(=O)n1C(F)F [SULFENTRAZONE]
≥ 90%: inhibition of growth at 75 g/ha [8] | inhibition of growth at 150 g/ha [27] | inhibition of growth at 75 g/ha [28] | inhibition of growth at 150 g/ha [30] | inhibition of growth at 75 g/ha [31] | inhibition of growth at 150 g/ha [33] | inhibition of growth at 150 g/ha [36] | inhibition of growth at 75 g/ha [40] | inhibition of growth at 150 g/ha [42]
50%: inhibition of growth at 75 g/ha [37]
7.52: pKi [43]
80%: inhibition of growth at 37.5 g/ha [29] | inhibition of growth at 37.5 g/ha [32] | inhibition of growth at 75 g/ha [34] | inhibition of growth at 37.5 g/ha [41]
100%: inhibition at 720 h [2] | inhibition at 720 h [4] | inhibition of growth at 75 g/ha [10] | inhibition of growth at 75 g/ha [11] | inhibition of growth at 75 g/ha [12] | inhibition of growth at 75 g/ha [13] | inhibition of growth at 75 g/ha [14] | inhibition of growth at 75 g/ha [16] | inhibition of growth at 75 g/ha [18] | inhibition of growth at 75 g/ha [19] | inhibition of growth at 75 g/ha [20] | inhibition of growth at 75 g/ha [21] | inhibition of growth at 75 g/ha [22] | inhibition of growth at 75 g/ha [24] | inhibition of growth at 75 g/ha [25] | inhibition of growth at 75 g/ha [26]
70%: inhibition at 720 h [3] | inhibition at 720 h [6]
60%: inhibition of growth at 37.5 g/ha [9] | inhibition of growth at 37.5 g/ha [35] | inhibition of growth at 150 g/ha [39]
< 50%: inhibition of growth at 37.5 g/ha [38]
10%: inhibition at 720 h [7]
> 90%: inhibition of growth at 75 g/ha [15] | inhibition of growth at 75 g/ha [17] | inhibition of growth at 75 g/ha [23]
20%: inhibition at 720 h [1] | inhibition at 720 h [5]
